Test results reported in ChEMBL document CHEMBL1124920, “cis-diamineplatinum (II) complexes containing phosphono carboxylate ligands as antitumor agents” (J Med Chem, 1990).

Tests used:
[1] = system: M5076; assay: Optimum dose measured in mg/kg; assay type: functional, organism-based
[2] = system: M5076; assay: Antitumor activity of the best % ILS of platinum-phospono carboxylate complex against subcutaneously implanted M5076 reticulum cell sarcoma; assay type: functional
In short: (§1)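 BDF1 mice of either sex (6-10 weeks) were implanted sc on day 0 with ~25 mg M5076 tumor fragments. Dosing was iv on days 5, 9, 13 and 17, with doses given per injection, in groups of eight. Study ended on day 75. Read-outs were % ILS of MST and T-C, the difference in median days for tumors to reach 1 g. Active means ILS ≥25% or T-C >13 days.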

[3] = system: M5076; assay: Relative median time for tumors to reach 1 g in drug-treated groups and the control group (T-C in days); assay type: functional; in short: as §1
[4] = system: L1210; assay: Antitumor activity (ip) against CDF1 mice bearing Leukemia L1210 cells in 6 mice; assay type: functional, organism-based; conditions: Mus musculus
In short: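 Female CDF1 mice (16-22 g) inoculated ip with 1 × 10^6 L1210 cells in 0.5 mL […] on day 0. Compound given day 1 in 0.5 mL water, six mice per dose. Vehicle controls and cisplatin 8 mg/kg positive controls included. Run to 3× control MST, survivors scored as dying then. Read-out %ILS of MST; >25% active, maximum 200%.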

[5] = system: L1210; assay: Optimal dose of the compound measured in mg/kg against CDF1 mice bearing L1210 leukemia cells.; assay type: functional, organism-based; conditions: Mus musculus
In short: (§2)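 Female CDF1 mice (16-22 g) received 1 × 10^6 L1210 cells ip in 0.5 mL […] on day 0. Test compound was given in 0.5 mL water on day 1, with six mice per dose. The study ended at 3× the control mean survival time (MST), and survivors were scored as dying that day. ILS is the % increase in MST over controls; >25% counts as active, and the maximum possible is 200%.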

[6] = system: L1210; assay: Antitumor activity (ip) against CDF1 mice bearing Leukemia L1210 cells; assay type: functional, organism-based; conditions: Mus musculus; in short: as §2
[7] = organism: Mus musculus; assay: Optimal dose in Sarcoma inoculated CFW mice.; assay type: functional, organism-based
In short: (§3)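 Female CFW mice (18-25 g) were implanted ip with 2 × 10^6 Sarcoma 180 ascites cells on day 0. Compound was given ip in 0.5 mL water on day 1, with six mice per dose. The run lasted twice the control MST, and survivors were counted as dying then. Activity is % ILS of MST; >50% counts as active, and the maximum is 100%.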

[8] = system: Mus musculus; assay: Antitumor activity against CFW mice bearing Sarcoma 180 ascites (S180a) following i.p. administration.; assay type: functional, organism-based; in short: as §3
[9] = system: Mus musculus; assay: Number of surviving CFW mice bearing Sarcoma 180 ascites (S180a) (6 mice treated i.p.); assay type: functional, organism-based
In short: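 Female CFW mice (18-25 g) implanted ip with 2 × 10^6 S180 ascites cells on day 0. Compound given ip in 0.5 mL water on day 1, adjusted to pH 7, six mice per dose. Vehicle and cisplatin control groups included. Run to twice control MST, survivors counted as dying that day. Read-out %ILS of MST; >50% active, maximum 100%.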

Sequence | DOSE [1] | ILS [2] [%] | T-C [3] | Survivors [4] | DOSE [5] [mg/kg] | ILS [6] [%] | DOSE [7] [mg/kg] | ILS [8] [%] | Survivors [9]
CISPLATIN | 5 | 28 | 25 | 0 | 8 | 87 | 8 | 81 | 3
CARBOPLATIN | – | – | – | 0 | 80 | 90 | 120 | 95 | 4
